INS promoter act – TRM-6 insulin promoter activation; TRM-6 cells (human fetal islet line), insulin promoter eGFP reporter, imaging; plate-scaled: unstimulated 0, stimulated control 100; activation, % at 2 µM; 130,000 tested, 0.81% active;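 active = activation at 2 µM above a set limit, confirmed on inspection of the cell images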;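 also: share of cells whose green reporter signal exceeds an intensity cutoff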
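Material: TRM-6 insulin promoter–eGFP reporter cells. Buffer or medium: Low-glucose (5.5 mM) medium with tamoxifen. Probe or stimulus: tamoxifen at 0.75 µM added at seeding for reporter induction. Times: tamoxifen pre-incubation 15 h overnight, then compound exposure 48 h at 37 °C. Detection: high-content imaging of fixed cells with Hoechst nuclear stain.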
* = called active by the depositor; [ ] = another dose, or the depositor's remark. The sample as a whole holds a higher share of hits than the screen did.

SMILES	INS promoter act
Nc1c(C(O)(C(F)(F)F)C(F)(F)F)ccc2ccccc12	-70
Cc1c(NC(=O)C(C)OC(=O)CCC2CCCC2)c(=O)n(-c2ccccc2)n1C (centres undefined)	8
CCOC(=O)N1CCN(C2OC(=O)c3ccccc32)CC1 (centres undefined)	459*
CC[n+]1c(/C=C/Nc2ccccc2)oc2ccc(OC)cc21	456*
CCOc1cccc(C(=O)NC(=S)NCc2cccnc2)c1	-7
Cc1cc(C)n(CCCNC(=O)c2ccc(S(=O)(=O)NCc3ccco3)cc2)n1	50
CC1(c2ccc([N+](=O)[O-])c(CS(=O)(=O)c3ccccc3)c2)OCCO1	627*
CCSc1nnc(-c2ccc(S(=O)(=O)N3CCCC3)cc2)n1C	0
O=C(N/N=C/c1cc([N+](=O)[O-])c(N2CCOCC2)cc1N1CCOCC1)c1cccnc1	-69
Cn1c(-c2cccc(Br)c2)n[nH]c1=O	0
O=S1(=O)C=C(Sc2nnc(-c3ccccc3)o2)c2ccccc21	270*
COc1ccc(OC)c(C(=O)c2oc3ccccc3c2NC(C)=O)c1	114
OC(CSc1ccc(F)cc1)CN1CCN(c2ccccc2)CC1 (centres undefined)	118*
O=c1cc(NCCc2ccccc2)c2ccccc2o1	133
CCCCNC(=O)c1ccc(CS(=O)(=O)Cc2ccccc2F)o1	-8
CC(C)(C)c1nc2ccccc2[nH]1	-80
CC(C)c1cc(NCC2CCCO2)n2c(nc3ccccc32)c1C#N (centres undefined)	79*
O=C(CCN1C(=O)C2C3C=CC(C3)C2C1=O)N1CCN(c2ccccc2Cl)CC1 (centres undefined)	-3
O=C1C2C3C=CC(CC3)C2C(=O)N1c1ccc2c(c1)OCO2 (centres undefined)	107
Cn1c(N)c(C(=O)COC(=O)C2CCCN2C(=O)c2cccs2)c(=O)n(C)c1=O (centres undefined)	-71
O=C(CN1C(=O)S/C(=C/c2ccc(N3CCOCC3)cc2)C1=O)N1CCOCC1	-6
Cc1ccc(NC(=O)NNc2cccc(Cl)n2)cc1	8
C=C(C)CC1Nc2ccccc2NC1CC(=C)C (centres undefined)	-8
O=C(CSc1nc2ccccc2[nH]1)NCCc1ccc(Cl)cc1	4
CC(=O)c1ccc(Oc2nc(-c3cccnc3)nc3ccccc23)cc1	0
SMILES	INS promoter act
CCC(C)NC(=O)CSc1nnc(-c2cc(-c3cccs3)nc3ccccc23)o1 (centres undefined)	-9
Cc1ccc2c(c1)C(O)(CC(=O)/C=C/C=C/c1ccccc1)C(=O)N2 (centres undefined)	7
C=CCn1c(SCC(=O)N2N=C(c3ccco3)CC2c2ccco2)nnc1-c1ccncc1 (centres undefined)	3
CCCC(=O)Nc1ccc(Br)c(Cl)c1	443*
Cn1nc(C(=O)Nc2ccc(S(=O)(=O)N3CCCCC3)cc2)ccc1=O	-7
CCOC(=O)C(NC(C)=O)C(OC(C)=O)c1cccc(N(CCO)CCO)c1 (centres undefined)	9
Cc1ccc(N2C(=O)c3ccc(N)cc3C2=O)cc1C	0
O=C1OC(N2CCN(C(=O)C3CCCO3)CC2)c2ccccc21 (centres undefined)	173*
CCC(C(=O)NCc1ccco1)N(C(=O)CNS(=O)(=O)c1ccccc1)c1ccc(OC)cc1 (centres undefined)	0
Cc1ccc(-n2c(Cl)c(Cl)nc(Cl)c2=O)cc1	233*
Cn1c(=O)c(NC2CCCCC2)c2c3c(cccc31)C(=O)c1ccccc1-2	567*
Cc1cc(C)cc(C(=O)NCC(=O)OCC(=O)Nc2ccc(C)cc2Br)c1	0
CC(=O)Nc1ccc(-c2csc(NCc3ccco3)n2)cc1	3
N#Cc1ccsc1NC(=O)COc1ccc(-c2nnco2)cc1	-65
CCOC(=O)c1c(NC(=O)CN2CCOCC2)sc2c1CCCC2=O	-10
CNc1ccccc1C(=O)OCC(C)=O	10
CCOC(=O)N(NC(=O)C(O)(C(C)C)C(C)C)c1ccccc1	112*
CCOC(=O)C1CCCN(c2cc(=O)n(C3CCCCC3)c(=O)[nH]2)C1 (centres undefined)	124*
CCOC(=O)c1c(C)c(C(=O)Nc2ccc(F)cc2)c(C)n1C	142
COC(=O)c1c(C(=O)OC)c2cc(C(=O)c3ccccc3)ccn2c1Cl	261
CCOC(=O)COc1cc(=O)n(CC)c2ccccc12	-4
COCCn1c(=S)[nH]c2cc(OC)c(OC)cc2c1=O	5
CCN1CCc2c(OCC(=O)Nc3cccc(C)c3)cccc2C1=O	-8
COc1ccc(NC(=O)C2=C(C)C(=O)OC23CCC(C)CC3)c(OC)c1 (centres undefined)	12
COc1ccccc1-n1c(COc2ccccc2-c2ccccc2)nnc1SCC(=O)c1c(N)n(C)c(=O)n(C)c1=O	-2
SMILES	INS promoter act
O=C(CSc1ccc(-c2ccccc2)nn1)NCc1ccco1	444*
Cc1ccc(C(=O)Nc2cccc(C(=O)NCc3ccco3)c2)cc1	8
Cc1c(Cl)cccc1NC(=S)N1CCN(Cc2ccc3c(c2)OCO3)CC1	9
COc1ccc(NC(=O)C2CCC(=O)N2S(=O)(=O)c2ccc(C)cc2)c(OC)c1 (centres undefined)	3
O=C(Cn1ncc(Cl)c(Cl)c1=O)c1ccc(Cl)cc1	8
Cc1cc(=O)oc(C)c1C(=O)NCc1c(F)cc(F)cc1F	136*
c1ccc(-c2nnc(-c3ccccc3)o2)cc1	5
CCNc1nc(Oc2ccc(=O)[nH]n2)nc(SC)n1	-73
Cc1c(OCc2ccccc2)c(=O)ccn1Cc1ccc(F)cc1	2
COC(=O)c1ccc(NC(=O)COc2ccc(S(=O)(=O)NC(C)(C)C)cc2)cc1	443*
COc1ccc(NC2=C(C(C)=O)C(c3ccc(OC)cc3)C(C(C)=O)C(C)(O)C2)cc1 (centres undefined)	317*
O=C(N/C(=C\c1cccs1)C(=O)N1CCOCC1)c1cccs1	-78
Cc1ccc(S(=O)(=O)N2CCC(C(=O)NCCCOC(C)C)CC2)cc1	-6
C=CCNc1cnn(-c2ccccc2)c(=O)c1Cl	-5
COC(=O)c1cn(NC(=O)c2ccc([N+](=O)[O-])c(C)c2)c(=O)c2ccccc12	320*
C=CCn1c(SCC(=O)c2ccc(OC)cc2)nnc1-c1cc2cccc(OC)c2o1	-5
COc1ccccc1NC(=O)Cc1noc(CSc2nnc(C(F)(F)F)n2C)n1	121
COc1cc(/C=N/Nc2snc(SC)c2C#N)ccc1O	2
Cc1cc(Nc2ccccc2)n(C(=O)c2ccccc2)n1	6
OCCNc1c2ccccc2nc2c(F)c(F)c(F)c(F)c12	181
CCCN(CCC)C(=O)c1cc(-c2ccc3c(c2)OCO3)nc2ccccc12	-8
C=CCNC(=O)c1ccccc1NC(=O)C1COc2ccccc2O1 (centres undefined)	471*
O=[N+]([O-])c1cn(Cc2ccccc2)cn1	7
Fc1ccccc1Nc1nc2c(s1)CCc1ccccc1-2	0
Cc1ccc(S(=O)(=O)CCSc2nc(C)cc(C(F)(F)F)c2C#N)cc1	106
Cc1cccc(C(=O)n2cnnc2N)c1	-6
CCNS(=O)(=O)c1ccc(NC(=O)c2ccccc2OCC)cc1	206
Cc1cc(C)cc(NC(=S)N2CCC(N(C)CC3CCCO3)CC2)c1 (centres undefined)	0
c1ccc2[nH]c(CN3CCOCC3)nc2c1	-3

Compound activity as filed in PubChem.
